Reference: ChEMBL document CHEMBL3045365, “Chemical composition and antifungal activity of Salvia macrochlamys and Salvia recognita essential oils” (2006)

Key:
[1] = test system: Colletotrichum gloeosporioides; test: Antifungal activity against Colletotrichum gloeosporioides assessed as growth inhibition at 4 uL in 2 mM acetone by direct bioautography; format: functional
Method in brief: (§1)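 Standards applied at 2 mM in 4 μL acetone onto silica TLC plates and tested by direct bioautography against each Colletotrichum species. Activity read as clear inhibitory zone size (mm), reported as mean ± SEM. Technical-grade fungicides at 2 mM in 2 μL EtOH served as internal standards. Runs repeated multiple times in dose- and non-dose-response formats.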

Colletotrichum fragariae [2] = test: Antifungal activity against Colletotrichum fragariae assessed as growth inhibition at 4 uL in 2 mM acetone by direct bioautography; format: functional; method in brief: as §1
Colletotrichum acutatum [3] = test: Antifungal activity against Colletotrichum acutatum assessed as growth inhibition at 4 uL in 2 mM acetone by direct bioautography; format: functional; method in brief: as §1
Colletotrichum acutatum [4] = test: Antifungal activity against Colletotrichum acutatum assessed as growth inhibition at 2 uL in 2 mM EtOH by direct bioautography
Colletotrichum fragariae [5] = test: Antifungal activity against Colletotrichum fragariae assessed as growth inhibition at 2 uL in 2 mM EtOH by direct bioautography
[6] = test system: Colletotrichum gloeosporioides; test: Antifungal activity against Colletotrichum gloeosporioides assessed as growth inhibition at 2 uL in 2 mM EtOH by direct bioautography

Row | SMILES | inhibition zone (IZ) [1] [mm] | inhibition zone (IZ) (Colletotrichum fragariae [2]) [mm] | inhibition zone (IZ) (Colletotrichum acutatum [3]) [mm] | inhibition zone (IZ) (Colletotrichum acutatum [4]) [mm] | inhibition zone (IZ) (Colletotrichum fragariae [5]) [mm] | inhibition zone (IZ) [6] [mm]
1 | Cc1ccc(C(C)C)c(O)c1 [THYMOL] | 0 | 0 | 0 |  |  | 
2 | Cc1ccc(C(C)C)cc1O [CARVACROL] | 3.5 | 3.4 | 4.5 |  |  | 
3 | O=C1C2CC=CCC2C(=O)N1SC(Cl)(Cl)Cl (stereo not drawn) [CAPTAN] |  |  |  | 14.67 | 15 | 10.33
4 | CC1(C)C2CCC1(C)C(O)C2 (stereo not drawn) [BORNEOL] | 0 | 0 | 0 |  |  | 
5 | CO/C=C(/C(=O)OC)c1ccccc1Oc1cc(Oc2ccccc2C#N)ncn1 [AZOXYSTROBIN] |  |  |  | 24.33 | 19.33 | 28.33
6 | CCCCNC(=O)n1c(NC(=O)OC)nc2ccccc21 [BENOMYL] |  |  |  | 18 | 18.33 | 19.33
7 | CC12CCC(CC1)C(C)(C)O2 [EUCALYPTOL] | 0 | 0 | 0 |  |  | 
8 | CC1(C)[C@H]2CC[C@]1(C)C(=O)C2 [(-)-CAMPHOR] | 0 | 0 | 0 |  |  | 
9 | CC12CCC(CC1=O)C2(C)C (stereo not drawn) [CAMPHOR] | 0 | 0 | 0 |  |  | 
10 | CC1(C)[C@H]2CC[C@]1(C)[C@H](O)C2 [(-)-BORNEOL] | 0 | 0 | 0 |  |  | 
11 | Cc1cc(C2CC2)nc(Nc2ccccc2)n1 [CYPRODINIL] |  |  |  | 29.33 | 30.33 | 29.33
